Results as given in article PMC6361726 (Bioorganic & medicinal chemistry, 2018).

Experiments:
HK853 [1] = test: Fluorescence polarization; format: binding, Thermotoga maritima
HK853 [2] = test: ATP[γ-33P] enzymatic activity inhibition assay; format: biochemical, Thermotoga maritima; details: at non-aggregating concentrations
How it was run: (§1)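 Secondary assay run in a coupled competition-aggregation format on two histidine kinases: HK853 from Thermotoga maritima and VicK from Streptococcus pneumoniae. Enzymatic activity is followed using ATP[γ-33P], and the degree of inhibition by the test compound is measured.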

VicK = VicK (Streptococcus pneumoniae, UniProt Q8DPL8); test: ATP[γ-33P] enzymatic activity inhibition assay; format: biochemical; details: at non-aggregating concentrations
How it was run: as §1

[3] = test system: Methicillin-sensitive Staphylococcus aureus; test: Cell viability by optical density and resazurin indicator dye; format: cell-based; details: compared to a DMSO control, one replicate
Pseudomonas aeruginosa = test: as above; format: cell-based; details: compared to a DMSO control, one replicate
S. aureus = test: Biofilm formation, crystal violet staining assay; format: cell-based, Staphylococcus aureus; details: compared to a DMSO control, one replicate
P. aeruginosa = test: Biofilm formation, crystal violet staining assay; format: cell-based, Pseudomonas aeruginosa; details: compared to a DMSO control, one replicate
p38 MAP kinase = details: read-out: inhibition of p38 MAP kinase; quantity type not given; cited from earlier work
protein kinase D = details: cited from earlier work

Sequence of VicK (Q8DPL8 whole entry): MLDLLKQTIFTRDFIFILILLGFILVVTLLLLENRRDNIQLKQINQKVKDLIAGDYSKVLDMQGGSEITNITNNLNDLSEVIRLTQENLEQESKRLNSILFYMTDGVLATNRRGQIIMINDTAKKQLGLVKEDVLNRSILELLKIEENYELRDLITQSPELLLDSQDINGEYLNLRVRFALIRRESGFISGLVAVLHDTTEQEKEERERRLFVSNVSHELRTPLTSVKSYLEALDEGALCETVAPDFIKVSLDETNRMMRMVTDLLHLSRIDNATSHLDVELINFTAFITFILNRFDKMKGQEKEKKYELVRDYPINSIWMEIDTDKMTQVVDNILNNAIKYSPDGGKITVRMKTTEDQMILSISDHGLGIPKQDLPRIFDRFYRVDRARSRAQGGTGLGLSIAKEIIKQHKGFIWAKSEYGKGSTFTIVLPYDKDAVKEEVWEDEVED

Row | activity in the HTS (FP screen) for HK inhibition (HK853 [1]; related library compounds that were not leads) | Compound | displacement of ADP-BODIPY from the HK ATP-binding domain (HK853 [1]) | inhibition of HK activity (HK853 [2]) | inhibition of VicK activity (VicK) | effect on cell viability [3] | effect on cell viability (Pseudomonas aeruginosa) | effect on biofilm production (S. aureus) | effect on biofilm production (P. aeruginosa) | IC50 (p38 MAP kinase) | inhibition of protein kinase D (protein kinase D)
1 | inactive | Fc1ccc(-c2c(-c3ccncc3)[nH]c3cccnc23)cc1 [RO1153853–000] | – | – | – | – | – | – | – | – | –
2 | – | Fc1ccc(-c2c(-c3ccncc3)[nH]c3nccnc23)cc1 [compound 32] | displace ADP-BODIPY | inhibit | inhibit | did not cause a significant decrease in cell viability | did not cause a significant decrease in cell viability | little effect | little effect | 0.053 µM | potent inhibitor
